Screening data from PubChem BioAssay.
An excerpt weighted towards active compounds, which were near 3.1% of everything screened.
MEKK2 WT-MEK5 = raises or lowers MEK5 binding to wildtype human MEKK2 PB1 domain; binding response (% of control), % at 10 µM; 290,000 compounds, 1.1% hits; bead flow cytometry, Alexa488-MEK5 binding to MEKK2 WT; actives lie on both sides; Q9Y2U5; in the data active = binding response below about 67% or above about 130%
MEKK3 PB1 HTS = raises or lowers MEK5 binding to the human MEKK3 PB1 domain. AID 1529. Q99759. 290,000 compounds, 1.4% hits. bead-based flow cytometry, Alexa488-MEK5 binding to MEKK3; actives lie on both sides; 0 = blocked by unlabeled MEK5, 100 = vehicle. binding response (% of control), % at 10 µM;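 active = binding response more than 3 SD above or below the average of its plate-row segment, actives on both sides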;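 also: Alexa488 bead fluorescence after subtracting the streptavidin-only scavenger bead signal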
Apaf1 inhib = blocks human Apaf-1 apoptosome activity; reconstituted apoptosome caspase-3 activity, DEVD-Rh110 fluorescence; inhibition, % at 20 µM; 330,000 compounds, 0.71% hits; AID 489030; active = inhibition of at least 40% at 20 µM
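Material: reconstituted apoptosome with Apaf-1, cytochrome c, caspase-9, procaspase-3, dATP / Buffer or medium: pH 7.5 Hepes buffer with CHAPS, BSA, DTT / Also added: cytochrome c with DEVD-Rh110 / Schedule: compound with Apaf-1, dATP, procaspase-3 30 min, then 50 min reaction, room temperature / Technique: rhodamine 110 fluorescence at Ex 480/Em 540 nm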
MEKK2 mut-MEK5 = signal of MEK5 binding to mutant human MEKK2 PB1 domain; bead flow cytometry, Alexa488-MEK5 binding to MEKK2 mutant; percent response, % at 10 µM; 290,000 compounds, 0.35% hits; in the data active = percent response above about 24%, passing the limit was not always enough
UBC13 inh = human UBC13 polyubiquitination inhibition. inhibition, % at 20 µM. P61088. 330,000 compounds, 0.47% hits. UBC13 polyubiquitin chain formation, TR-FRET; in the data active = inhibition above about 45%, passing the limit was not always enough
PREPL inhibitor = human PREPL enzyme inhibition; Q4J6C6; recombinant PREPL, fluorescence polarization activity-based probe; inhibition, % at 5.96 µM; 320,000 compounds, 0.68% hits; AID 2751; in the data active = inhibition above about 43%
Casp3 counter = caspase-3 inhibition (UBC13 counter-screen); shares compounds with UBC13 inh; Recombinant caspase-3, Caspase-Glo 3/7 luminescence, 60 min; inhibition, % at 20 µM; 1,400 compounds, 4% hits;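 active = mean inhibition across replicates above about 26%, limit read from the data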
UBC13 conf = confirmation of human UBC13 polyubiquitin inhibitors; shares compounds with UBC13 inh; UBC13 polyubiquitination, TR-FRET, biochemical; inhibition, % at 10 µM; 1,400 compounds, 68% hits; in the data active = inhibition above about 45%
Apaf-1 inh conf2 = confirmation of Apaf-1 inhibitors; shares compounds with Apaf1 inhib; reconstituted apoptosome, caspase-3 DEVD-Rh110 fluorescence; inhibition, % at 20 µM; 1,800 compounds, 25% hits; AID 504614;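 active = mean inhibition of at least 40% at 20 µM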
Rh110 quench = counter-screen for Apaf-1 inhibitors: fluorescence interference. 1,800 tested, under 10 active. Rh110 fluorescence interference, quenched caspase reaction. activation (fluorescence interference), % at 20 µM. shares compounds with Apaf1 inhib;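 active = signal rise of 40% or more at 20 µM, treated as a fluorescence artifact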
Numbers stand for hits; n = inactive; x = no result given.

SMILES	MEKK2 WT-MEK5	MEKK3 PB1 HTS	Apaf1 inhib	MEKK2 mut-MEK5	UBC13 inh	PREPL inhibitor	Casp3 counter	UBC13 conf	Apaf-1 inh conf2	Rh110 quench
O=C(CC12CC3CC(CC(C3)C1)C2)NC1CC1	x	x	n	x	n	n	x	x	x	x
C#CCOCCOCCOCCNc1nc(N2CCN(C(=O)[C@H](CCCCN)n3cc([C@@H](N)[C@H](C)CC)nn3)CC2)nc(N2CCN(C(=O)[C@H](CCC(=O)O)n3cc([C@@H](N)CCCCN)nn3)CC2)n1	x	x	47	x	101	n	n	109	n	n
COC(=O)/C(=C/Nc1ccc(O)cc1)[N+](=O)[O-]	n	n	91.2	n	n	n	x	x	n	n
COc1ccc(F)cc1S(=O)(=O)Nc1cc2c3c(c1)CCC(=O)N3CCC2	x	x	n	x	n	n	x	x	x	x
C#CCOCCOCCOCCNc1nc(N2CCN(C(=O)[C@H](CCCCN)n3cc(CN)nn3)CC2)nc(N2CCN(C(=O)[C@H](CCCCN)n3cc([C@@H](N)[C@H](C)CC)nn3)CC2)n1	x	x	40	x	109	n	n	108	n	n
O=C1C(=O)N(CCN2CCOCC2)C(c2ccccc2)/C1=C(\O)c1ccc2c(c1)OCCO2 (centres undefined)	n	n	50.3	n	n	n	x	x	n	n
COc1ccc(NS(=O)(=O)c2cccc(C(=O)NCC(c3ccccc3)N(C)C)c2)cc1 (centres undefined)	x	x	n	x	n	n	x	x	x	x
CCCc1ccc2oc(C(=O)NCCc3nc(C(=O)OCC)cs3)c(C)c2c1	n	n	40.8	n	n	x	x	x	n	n
O=S(=O)(c1cc(Cl)c(Cl)cc1Cl)N1CCN2CCCC2C1 (centres undefined)	n	n	n	n	n	n	x	x	x	x
COc1cc(N)c(Cc2nccc3cc(OC)c(OC)cc23)cc1OC	n	n	47.5	n	n	n	x	x	n	n
COc1cc(CC(=O)OCC(=O)N2CCCCC2C)cc(OC)c1OC (centres undefined)	n	n	n	n	n	n	x	x	x	x
C/C(=N\N1CCN(c2ccc(Cl)cc2)CC1)c1cccc([N+](=O)[O-])c1	n	n	n	n	n	n	x	x	x	x
CCOC(=O)Oc1c(OC)cc(C(=O)O[C@@H]2C[C@@H]3CN4CCc5c([nH]c6cc(OC)ccc56)[C@H]4C[C@@H]3[C@H](C(=O)OC)[C@H]2OC)cc1OC	x	x	n	x	n	n	x	x	x	x
O=C(Nc1nnc(-c2ccc(Cl)cc2)o1)c1ccc(N2C(=O)CCC2=O)cc1	n	n	n	n	n	n	x	x	x	x
O=C1CCN2C=Nc3cccc4ccc1c2c34	n	n	43.5	n	n	n	x	x	n	n
CN1/C(=C\C=N\O)C(C)(C)c2ccccc21	n	n	n	n	n	n	x	x	x	x
COc1ccc(C=Nc2ccc3[nH]ncc3c2)c(O)c1	n	n	n	n	n	n	x	x	x	x
O=C(CN1CCN(C(=O)C2CCCO2)CC1)Nc1cc(Cl)ccc1Cl (centres undefined)	n	n	n	n	n	n	x	x	x	x
N#CC1=C(N)NC(SCC(=O)O)=C(C#N)C12CCCC2	n	n	n	n	n	n	x	x	x	x
Cn1c(C(=O)N2CCOCC2)cc2c(=O)n3ccccc3nc21	n	n	n	n	n	n	x	x	x	x
NC1=NC[C@H](Cc2ccccc2)N1CCc1cc(C(F)(F)F)cc(C(F)(F)F)c1	n	n	54	n	80	n	n	45	n	n
CC1CN(C(=O)c2cccc(S(=O)(=O)NCc3ccccc3)c2)CC(C)O1 (centres undefined)	x	x	54	x	n	n	x	x	n	n
Cc1[nH]n(-c2ccc([N+](=O)[O-])cc2)c(=O)c1/C=N/N1CCOCC1	n	n	44.5	n	n	n	x	x	n	n
CCN(CCO)c1ccc(NC(=S)Nc2cccc(S(=O)(=O)N(C)C)c2)cc1	n	n	43	n	n	n	x	x	n	n
CCOc1ccccc1CN1CCN(Cc2ccc(C)o2)CC1CCO (centres undefined)	n	n	n	n	n	n	x	x	x	x
SMILES	MEKK2 WT-MEK5	MEKK3 PB1 HTS	Apaf1 inhib	MEKK2 mut-MEK5	UBC13 inh	PREPL inhibitor	Casp3 counter	UBC13 conf	Apaf-1 inh conf2	Rh110 quench
COCCOc1ccc(C(F)(F)F)cc1NC(=O)COC(=O)c1cc([N+](=O)[O-])ccc1N1CCOCC1	n	n	n	n	n	n	x	x	x	x
O=C(NCc1cccc2[nH]ccc12)C1CCC(=O)N(CCc2ccc(Cl)cc2)C1 (centres undefined)	n	n	n	n	n	n	x	x	x	x
C#CCOCCOCCOCCNc1nc(N2CCN(C(=O)CCCCCCCCCCNC(=O)[C@@H](CCC(=O)O)n3cc(CCCCCN)nn3)CC2)nc(N2CCN(C(=O)CCCCCCCCCCNC(=O)[C@H]([C@@H](C)CC)n3cc(CCCCCN)nn3)CC2)n1	x	x	61	x	114	n	n	104	n	n
CCOC(=O)c1c(C)c(C(=O)NC2CCCCCC2)c(C)n1C	n	n	x	n	x	x	x	x	x	x
Cc1c(CCOC(=O)c2ccc(Cl)cc2Cl)sc[n+]1CC(=O)c1ccc(Br)cc1	x	x	71	x	67	n	n	67	n	n
CCOC(=O)[C@H]1[C@H]2COc3ccc(Br)cc3[C@@H]2N2C(=O)CN(CC3CCCO3)C(=O)[C@@]12C (some centres undefined)	x	x	n	x	n	n	x	x	x	x
C[C@H](NC(=O)c1nc[nH]c1C(=O)NCC(=O)OCc1ccccc1)c1ccccc1	n	n	n	n	n	n	x	x	x	x
